Drawing on ChEMBL document CHEMBL4665780, “Synthesis of flutamide-conjugates” (Bioorg Med Chem Lett, 2020), this text covers IC50 for 8 compounds.

One test has as its system U-251. Nature of the test: Anticancer activity against human U-251 cells assessed as inhibition of cell growth incubated for 48 hrs by MTT assay. The test is classed as functional, cell-based. To be noted: U-251, 48 h. Summed up: (§1)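 MTT assay against a panel of human cancer lines (U-251 glioblastoma, PC-3 prostatic adenocarcinoma, K-562 chronic myelogenous leukemia, HCT-15 colorectal adenocarcinoma) and monkey kidney fibroblasts (COS-7). Cells were exposed to compounds for 48 h. IC50 (µM) came from MTT readings as the mean ± SD of two independent trials, each run in triplicate.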

The next test relates to COS-7. Description: Anticancer activity against African green monkey COS7 cells assessed as inhibition of cell growth incubated for 48 hrs by MTT assay. In kind it is cell-based. To be noted: Chlorocebus aethiops, COS-7, 48 h. A digest of the protocol:
as §1
In general terms: Tetrazolium assays rely on reduction of a dye to a coloured formazan, in cell work by metabolically active cells.

The next test has as its system HCT-15. Nature of the test: Anticancer activity against human HCT-15 cells assessed as inhibition of cell growth incubated for 48 hrs by MTT assay. The test is classed as functional, cell-based. The settings on record: HCT-15, 48 h. A digest of the protocol:
as §1

For a further test, the system named is K562. Nature of the test: Anticancer activity against human K562 cells assessed as inhibition of cell growth incubated for 48 hrs by MTT assay. In kind it is functional, cell-based. To be noted: K562, 48 h. A digest of the protocol:
as §1

In another test the test system is PC-3. Description: Anticancer activity against human PC-3 cells assessed as inhibition of cell growth incubated for 48 hrs by MTT assay. In kind it is functional, cell-based. To be noted: PC-3, 48 h. Summed up: as §1

pIC50: −log10 of the molar value.

As for `CCCCCCCCCCCCOc1cc(OCCCCCCCCCCCC)cc(C(=O)NCCN)c1`, the pIC50 in the test on U-251, in the test with COS-7, with HCT-15, in the test with K562 and in the test with PC-3 was under 3.00 in each case.

On to `CC(C)C(=O)N(CC(=O)NCCN)c1ccc([N+](=O)[O-])c(C(F)(F)F)c1`, for which the pIC50 in the test with U-251 was 4.62; in the test with COS-7, 4.82; in the test on HCT-15, under 4.00; in the test with K562, 4.74; in the test on PC-3 it was 4.70.

As for `CCCCCCCCCCCCOc1cc(OCCCCCCCCCCCC)cc(C(=O)NCCNC(=O)CN(C(=O)C(C)C)c2ccc([N+](=O)[O-])c(C(F)(F)F)c2)c1`, the pIC50 with U-251 is 4.84; with COS-7, under 3.00; in the test with HCT-15, 4.72; in the test on K562 it was 4.81; in the test with PC-3 it was 4.88.

On to `CCCCCCCCCCCCOc1cc(OCCCCCCCCCCCC)cc(C(=O)OC)c1`, for which the pIC50 with U-251, with COS-7, in the test on HCT-15, in the test on K562 and in the test with PC-3 was under 3.00 in each case.

Regarding `CCCCCCCCCCCCOc1cc(OCCCCCCCCCCCC)cc(C(=O)NCCN(CCC(=O)NCCNC(=O)CN(C(=O)C(C)C)c2ccc([N+](=O)[O-])c(C(F)(F)F)c2)CCC(=O)NCCNC(=O)CN(C(=O)C(C)C)c2ccc([N+](=O)[O-])c(C(F)(F)F)c2)c1`, the pIC50 was 5.07 in the test on U-251; under 3.00 in the test on COS-7; 4.65 in the test on HCT-15; 5.17 in the test on K562; 5.15 with PC-3.

For `COC(=O)CN(C(=O)C(C)C)c1ccc([N+](=O)[O-])c(C(F)(F)F)c1`, the negative logarithm of the IC50 (pIC50) was 4.70 with U-251; 4.92 with COS-7; under 4.00 in the test with HCT-15; 4.85 with K562; 4.72 in the test on PC-3.

For the compound `CCCCCCCCCCCCOc1cc(OCCCCCCCCCCCC)cc(C(=O)NCCN(CCC(=O)OC)CCC(=O)OC)c1`, the negative-log IC50 (pIC50) in the test on U-251, in the test on COS-7, in the test on HCT-15, in the test with K562 and in the test with PC-3 was under 3.00 in each case.

With `CC(C)C(=O)Nc1ccc([N+](=O)[O-])c(C(F)(F)F)c1` [FLUTAMIDE], the negative logarithm of the IC50 (pIC50) with U-251 is 4.66; in the test with COS-7, 4.29; in the test on HCT-15 it was under 4.00; in the test with K562, 4.53; in the test with PC-3, 4.69.

What is called pIC50 is −log10 of the IC50, conventionally taken in molar units.
